Experimental data taken from ChEMBL document CHEMBL1126736, “Synthesis and antiherpes virus activity of 1,5-anhydrohexitol nucleosides” (J Med Chem, 1993).
Converted amounts (≈) assume the structure as drawn.

How the values were obtained:
[1] = system: HEL; assay: Inhibitory concentration required to inhibit cell growth by 50% in human embryonic lung (HEL) cell culture; assay type: functional
In short: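 Uninfected HEL cells grown in 96-well trays. The value is the concentration that reduces cell growth by 50%. Single representative experiment.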

[2] = system: L1210; assay: Inhibitory concentration required to reduce the growth of murine L1210 cells by 50%; assay type: functional, cell-based; settings: Mus musculus
In short: (§1)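 Cytostatic assay. The value is the concentration that reduces the growth (viability) of the cells by 50%.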

[3] = system: Cytomegalovirus; assay: Inhibitory concentration against CMV strain Davis in human embryonic lung (HEL) cell culture; assay type: functional; settings: Human betaherpesvirus 5
In short: (§2)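 Plaque-reduction assay in human embryonic lung (HEL) cells grown in 96-well trays. The value is the concentration that reduces virus plaque formation by 50%. Single representative experiment.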

[4] = system: Human alphaherpesvirus 1; assay: Inhibitory concentration against HSV type 1 strain F in human embryonic skin muscle (ESM) fibroblast cell culture; assay type: functional
In short: (§3)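 Assay in human embryonic skin-muscle (ESM) cells grown in 96-well trays. The value is the concentration that reduces virus-induced cytopathicity by 50%. Single representative experiment.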

[5] = system: Human alphaherpesvirus 3; assay: Inhibitory concentration against VZV strain YS in human embryonic lung (HEL) cell culture; assay type: functional
[6] = system: Human alphaherpesvirus 3; assay: Inhibitory concentration against VZV strain OKA in human embryonic lung (HEL) cell culture; assay type: functional
[7] = system: MT4; assay: Inhibitory concentration required to reduce the growth of human MT-4 cells by 50%; assay type: functional, cell-based; in short: as §1
[8] = system: Human alphaherpesvirus 2; assay: Inhibitory concentration against HSV type 2 strain Lyons in human embryonic skin muscle (ESM) fibroblast cell culture; assay type: functional; in short: as §3
[9] = system: Vesicular stomatitis virus; assay: Inhibitory concentration against VSV in human embryonic skin muscle (ESM) fibroblast cell culture; assay type: functional
[10] = system: Human alphaherpesvirus 1; assay: Inhibitory concentration against TK-HSV type 1 strain B2006 in human embryonic skin muscle (ESM) fibroblast cell culture; assay type: functional; in short: as §3
[11] = system: FM3A; assay: Inhibitory concentration required to reduce the growth of murine FM3A cells by 50%; assay type: functional, cell-based; settings: Mus musculus; in short: as §1
[12] = system: Cytomegalovirus; assay: Inhibitory concentration against CMV strain AD169 in human embryonic lung (HEL) cell culture; assay type: functional; settings: Human betaherpesvirus 5; in short: as §2
[13] = system: Human immunodeficiency virus 1; assay: Inhibitory concentration required to achieve 50% protection of MT-4 cells against cytopathicity of […]; assay type: functional, organism-based; settings: Human immunodeficiency virus 1, MT4
In short: (§4)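 MT-4 cells infected with HIV-1 (strain III_B) or HIV-2 (strain ROD). The value is the concentration that protects the cells from virus cytopathicity by 50%.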

[14] = system: MOLT-4; assay: Inhibitory concentration required to reduce the growth of human MOLT-4 cells by 50%; assay type: functional, cell-based; in short: as §1
[15] = system: Human alphaherpesvirus 2; assay: Inhibitory concentration against HSV type 2 strain 196 in human embryonic skin muscle (ESM) fibroblast cell culture; assay type: functional; in short: as §3
[16] = system: CCRF-CEM; assay: Inhibitory concentration required to reduce the growth of human CEM cells by 50%; assay type: functional, cell-based; in short: as §1
[17] = system: Human immunodeficiency virus 2; assay: Inhibitory concentration required to achieve 50% protection of MT-4 cells against cytopathicity of […]; assay type: functional, organism-based; settings: Human immunodeficiency virus 2, MT4; in short: as §4
[18] = system: Human alphaherpesvirus 1; assay: Inhibitory concentration against HSV type 1 strain Mc Intyre in human embryonic skin muscle (ESM) fibroblast cell culture; assay type: functional; in short: as §3
[19] = system: Human alphaherpesvirus 3; assay: (§5) Inhibitory concentration against TK-VZV strain YS-R in human embryonic lung (HEL) cell culture; assay type: functional; in short: as §2
[20] = system: Human alphaherpesvirus 3; assay: Inhibitory concentration against TK-VZV strain 07-1 in human embryonic lung (HEL) cell culture; assay type: functional
[21] = system: Human alphaherpesvirus 2; assay: Inhibitory concentration against HSV type 2 strain G in human embryonic skin muscle (ESM) fibroblast cell culture; assay type: functional; in short: as §3
[22] = system: ESM; assay: Inhibitory concentration required for morphologic alteration in normal cell in human embryonic skin muscle (ESM) fibroblast cell culture; assay type: functional
In short: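 Uninfected ESM cells in 96-well trays, examined under the microscope. The value is the minimal concentration that causes a detectable change in normal cell morphology. Tested up to 400 μg/mL. Single representative experiment.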

[23] = system: Human alphaherpesvirus 1; assay: Inhibitory concentration against HSV type 1 strain KOS in human embryonic skin muscle (ESM) fibroblast cell culture; assay type: functional
[24] = system: Vaccinia virus; assay: Inhibitory concentration against VV in human embryonic skin muscle (ESM) fibroblast cell culture; assay type: functional; settings: Orthopoxvirus vaccinia
[25] = system: Human alphaherpesvirus 3; assay: as §5; assay type: functional; remark: listed apart in the source

SMILES	MIC [1] [µg/mL]	IC50 [2] [µg/mL]	MIC [3] [µg/mL]	MIC [4] [µg/mL]	MIC [5] [µg/mL]	MIC [6] [µg/mL]	IC50 [7] [µg/mL]	MIC [8] [µg/mL]	MIC [9] [µg/mL]	MIC [10] [µg/mL]	IC50 [11] [µg/mL]	MIC [12] [µg/mL]	MIC [15] [µg/mL]	MIC [18] [µg/mL]	MIC [20] [µg/mL]	MIC [21] [µg/mL]	MIC [22] [µg/mL]	MIC [23] [µg/mL]	MIC [24] [µg/mL]	MIC [25] [µg/mL]	further results
Nc1ncnc2c1ncn2[C@@H]1CO[C@H](CO)[C@@H](O)C1	> 50	> 100	> 10	4 (≈ 15.1 µM)	4 (≈ 15.1 µM)	4 (≈ 15.1 µM)	12.5 (≈ 47.1 µM)	1 (≈ 3.77 µM)	> 200	150 (≈ 565 µM)	97.5 (≈ 368 µM)	> 10	0.04 (≈ 0.151 µM)	20 (≈ 75.4 µM)	10 (≈ 37.7 µM)	7 (≈ 26.4 µM)	> 400	7 (≈ 26.4 µM)	40 (≈ 151 µM)	–	IC50 [13]: > 4 µg/mL; IC50 [14]: > 100 µg/mL; IC50 [16]: > 100 µg/mL; IC50 [17]: > 4 µg/mL; MIC [19]: 3.2 µg/mL (≈ 12.1 µM)
Nc1ccn(C2COC(CO)C(O)C2)c(=O)n1 (stereo not drawn)	2 (≈ 8.29 µM)	29 (≈ 120 µM)	0.75 (≈ 3.11 µM)	1 (≈ 4.15 µM)	0.27 (≈ 1.12 µM)	0.04 (≈ 0.166 µM)	1.1 (≈ 4.56 µM)	0.02 (≈ 0.0829 µM)	> 400	4 (≈ 16.6 µM)	28 (≈ 116 µM)	0.64 (≈ 2.65 µM)	0.02 (≈ 0.0829 µM)	2 (≈ 8.29 µM)	0.75 (≈ 3.11 µM)	0.04 (≈ 0.166 µM)	> 400	0.7 (≈ 2.9 µM)	2 (≈ 8.29 µM)	0.64 (≈ 2.65 µM)	IC50 [13]: > 0.8 µg/mL; IC50 [14]: 0.87 µg/mL (≈ 3.61 µM); IC50 [16]: 1.4 µg/mL (≈ 5.8 µM); IC50 [17]: > 0.8 µg/mL
Cc1cn(C2COC(CO)C(O)C2)c(=O)[nH]c1=O (stereo not drawn)	> 50	> 100	> 10	40 (≈ 156 µM)	> 100	> 100	> 100	20 (≈ 78 µM)	> 400	> 400	> 100	> 10	40 (≈ 156 µM)	7 (≈ 27.3 µM)	> 100	150 (≈ 585 µM)	> 400	40 (≈ 156 µM)	> 400	100 (≈ 390 µM)	IC50 [13]: 36 µg/mL (≈ 140 µM); IC50 [14]: > 100 µg/mL; IC50 [16]: > 100 µg/mL; IC50 [17]: > 100 µg/mL
Nc1nc(O)c2ncn([C@@H]3CO[C@H](CO)[C@@H](O)C3)c2n1	20 (≈ 71.1 µM)	5.4 (≈ 19.2 µM)	1.2 (≈ 4.27 µM)	0.2 (≈ 0.711 µM)	0.1 (≈ 0.356 µM)	0.9 (≈ 3.2 µM)	21 (≈ 74.7 µM)	0.01 (≈ 0.0356 µM)	> 2	20 (≈ 71.1 µM)	12.3 (≈ 43.7 µM)	1.5 (≈ 5.33 µM)	0.02 (≈ 0.0711 µM)	0.7 (≈ 2.49 µM)	4 (≈ 14.2 µM)	0.1 (≈ 0.356 µM)	> 400	0.2 (≈ 0.711 µM)	7 (≈ 24.9 µM)	2.8 (≈ 9.95 µM)	IC50 [13]: > 4 µg/mL; IC50 [14]: 14 µg/mL (≈ 49.8 µM); IC50 [16]: 21 µg/mL (≈ 74.7 µM); IC50 [17]: > 4 µg/mL
O=c1[nH]c(=O)n(C2COC(CO)C(O)C2)cc1I (stereo not drawn)	> 50	> 100	> 10	0.07 (≈ 0.19 µM)	> 100	> 100	> 100	0.07 (≈ 0.19 µM)	> 200	> 200	> 100	> 10	0.07 (≈ 0.19 µM)	0.07 (≈ 0.19 µM)	> 100	0.07 (≈ 0.19 µM)	> 400	0.07 (≈ 0.19 µM)	> 200	> 100	IC50 [13]: > 100 µg/mL; IC50 [14]: > 100 µg/mL; IC50 [16]: > 100 µg/mL; IC50 [17]: > 100 µg/mL
Nc1nc2c(ncn2COCCO)c(=O)[nH]1 [ACYCLOVIR]	> 200	–	–	0.4 (≈ 1.78 µM)	–	–	–	0.7 (≈ 3.11 µM)	> 400	70 (≈ 311 µM)	–	–	2 (≈ 8.88 µM)	0.7 (≈ 3.11 µM)	–	0.02 (≈ 0.0888 µM)	–	0.02 (≈ 0.0888 µM)	> 400	–	–
O=c1[nH]c(=O)n([C@H]2C[C@H](O)[C@@H](CO)O2)cc1/C=C/Br [BRIVUDINE]	> 200	–	> 100	0.004 (≈ 0.012 µM)	0.0015 (≈ 0.0045 µM)	0.0007 (≈ 0.0021 µM)	–	70 (≈ 210 µM)	> 200	> 400	–	> 100	300 (≈ 901 µM)	0.02 (≈ 0.06 µM)	8 (≈ 24 µM)	10 (≈ 30 µM)	> 400	0.004 (≈ 0.012 µM)	2 (≈ 6 µM)	30 (≈ 90.1 µM)	–
Nc1nc2c(ncn2COC(CO)CO)c(=O)[nH]1 [GANCICLOVIR]	85 (≈ 333 µM)	–	6.2 (≈ 24.3 µM)	0.007 (≈ 0.0274 µM)	0.072 (≈ 0.282 µM)	0.02 (≈ 0.0784 µM)	–	0.02 (≈ 0.0784 µM)	> 400	2 (≈ 7.84 µM)	–	3 (≈ 11.8 µM)	0.02 (≈ 0.0784 µM)	0.001 (≈ 0.00392 µM)	0.1 (≈ 0.392 µM)	0.004 (≈ 0.0157 µM)	–	0.004 (≈ 0.0157 µM)	70 (≈ 274 µM)	0.9 (≈ 3.53 µM)	–
O=c1[nH]c(=O)n([C@H]2C[C@H](O)[C@@H](CO)O2)cc1I [IDOXURIDINE]	> 50	–	–	0.2 (≈ 0.565 µM)	0.4 (≈ 1.13 µM)	0.17 (≈ 0.48 µM)	–	0.2 (≈ 0.565 µM)	> 400	70 (≈ 198 µM)	–	–	0.2 (≈ 0.565 µM)	1 (≈ 2.82 µM)	4 (≈ 11.3 µM)	0.2 (≈ 0.565 µM)	> 400	0.2 (≈ 0.565 µM)	0.7 (≈ 1.98 µM)	4 (≈ 11.3 µM)	–
